Test results published in ChEMBL document CHEMBL2385076, “Discovery of 2-((1H-benzo[d]imidazol-1-yl)methyl)-4H-pyrido[1,2-a]pyrimidin-4-ones as novel PKM2 activators” (Bioorg Med Chem Lett, 2013).
Values after ≈ are worked out from the molar mass of the structure shown. Active and inactive are the calls of the source. No cut-off for these calls is given here.

Assays:
[1] = Passive permeability from apical to basolateral side of dog RRCK cells; type: ADME, cell-based, Canis lupus familiaris, MDCKII-LE; conditions: MDCK, read-out: permeability
Pyruvate kinase PKM [2] = molecular target: T1, Pyruvate kinase PKM (Homo sapiens, UniProt P14618); assay: Activation of human PKM2 assessed as production of ATP at infinite concentration after 10 mins by lactate dehydrogenase-coupled enzyme assay relative to FBP
Summary of the method: (§1)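 Coupled to lactate dehydrogenase, NADH loss read as the drop in absorbance at 340 nm. Reaction: 2nM human PKM2 (cleaved N-term his, 1-531), 2 mM PEP, 0.35 mM NADH, 4 units/mL LDH in 50 mM Tris pH 7.5 with KCl and 5 mM MgCl2. Compound preincubated 10 minutes at 32 °C, then 0.5mM ADP starts the reaction. Duplicates; 10-point curves; asymptote max = % activation at infinite concentration.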
Target sequence in this assay (P14618 2-531 limits assumed): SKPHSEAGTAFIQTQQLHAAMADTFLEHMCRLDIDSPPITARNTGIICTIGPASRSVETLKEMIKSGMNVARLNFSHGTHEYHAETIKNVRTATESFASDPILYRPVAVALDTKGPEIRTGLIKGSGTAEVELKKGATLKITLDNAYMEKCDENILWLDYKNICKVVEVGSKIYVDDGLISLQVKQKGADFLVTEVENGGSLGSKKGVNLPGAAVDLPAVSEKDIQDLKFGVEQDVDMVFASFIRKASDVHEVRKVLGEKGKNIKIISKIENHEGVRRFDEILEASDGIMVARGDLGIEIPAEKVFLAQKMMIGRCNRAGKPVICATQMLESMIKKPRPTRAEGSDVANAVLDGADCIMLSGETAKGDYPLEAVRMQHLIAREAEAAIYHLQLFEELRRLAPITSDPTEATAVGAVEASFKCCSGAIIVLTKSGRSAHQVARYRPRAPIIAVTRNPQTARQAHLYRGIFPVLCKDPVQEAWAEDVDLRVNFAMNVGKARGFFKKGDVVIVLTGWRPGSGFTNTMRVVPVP

[3] = Intrinsic clearance in human liver microsomes; type: ADME, Microsome; conditions: read-out: CLH
[4] = Kinetic solubility of the compound at pH 7.4; type: physicochemical; conditions: buffer, read-out: Kinetic_solubility
Pyruvate kinase PKM [5] = molecular target: T1, Pyruvate kinase PKM; assay: Activation of human PKM2 assessed as production of ATP at 10 uM after 10 mins by lactate dehydrogenase-coupled enzyme assay; summary of the method: as §1
Target sequence in this assay (P14618 2-531 limits assumed): as above

Pyruvate kinase PKM [6] = molecular target: T1, Pyruvate kinase PKM; assay: Activation of PKM2 in human Huh7 cells assessed as production of pyruvate and ATP by fluorescence assay; type: cell-based, Huh-7
Summary of the method: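 Huh7 hepatocellular carcinoma cells were treated with compound and lysed, and the lysate was given PEP and ADP. The pyruvate formed was oxidized by pyruvate oxidase, and the fluorescence, proportional to pyruvate, was read as cellular pyruvate kinase activity.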
Target sequence in this assay (P14618 whole entry): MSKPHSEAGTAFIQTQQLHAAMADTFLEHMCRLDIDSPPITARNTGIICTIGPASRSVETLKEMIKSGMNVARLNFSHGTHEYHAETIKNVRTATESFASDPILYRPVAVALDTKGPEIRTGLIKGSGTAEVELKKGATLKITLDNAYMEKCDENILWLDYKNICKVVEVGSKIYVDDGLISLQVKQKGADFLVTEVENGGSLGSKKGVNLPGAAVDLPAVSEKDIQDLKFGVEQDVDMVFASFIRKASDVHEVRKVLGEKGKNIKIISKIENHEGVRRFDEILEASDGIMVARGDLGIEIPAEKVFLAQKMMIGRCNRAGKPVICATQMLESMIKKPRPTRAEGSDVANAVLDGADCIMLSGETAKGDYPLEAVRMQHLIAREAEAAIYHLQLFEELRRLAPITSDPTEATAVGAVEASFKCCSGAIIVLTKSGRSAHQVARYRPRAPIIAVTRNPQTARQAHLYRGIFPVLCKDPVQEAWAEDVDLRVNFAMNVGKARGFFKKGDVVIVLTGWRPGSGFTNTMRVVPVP

HT-29 = assay: Antiproliferative activity against human HT-29 cells at 10 uM after 5 days; type: functional; conditions: HT-29, 120 h
Summary of the method: (§2)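 Cells plated in Optimem-GlutaMax medium and cultured overnight before exposure to 10 µM compound. Viability measured with CytoTox-Glo after 5 days of treatment.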

HuH-1 (human) = assay: Antiproliferative activity against human HuH1 cells at 10 uM after 5 days
Pyruvate kinase PKM [7] = molecular target: T1, Pyruvate kinase PKM; assay: Activation of PKM2 in human Snu182 cells assessed as oxygen consumption rate at 10 uM after 18 hrs; type: cell-based
Summary of the method: (§3)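 Snu182 cells seeded at 12k/well in RPMI with 10% FBS and 2 mM glutamine, cultured overnight, then given 10 µM compound for 18 h at 37°C, 5% CO2. Medium switched to XF DMEM with 5 mM glucose plus 10 µM compound; OCR and ECAR measured on a Seahorse XF96 analyzer.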
Target sequence in this assay (P14618 2-531 limits assumed): as the sequence (P14618 2-531 limits assumed) above

Pyruvate kinase PKM [8] = molecular target: T1, Pyruvate kinase PKM; assay: Activation of PKM2 in human Snu182 cells assessed as extracellular acidification rate at 10 uM after 18 hrs; type: cell-based; summary of the method: as §3
Target sequence in this assay (P14618 2-531 limits assumed): as above

JHH2 = assay: Antiproliferative activity against human JHH2 cells at 10 uM after 5 days; type: functional, cell-based; summary of the method: as §2
SNU-449 = assay: Antiproliferative activity against human SNU449 cells at 10 uM after 5 days; type: functional, cell-based; summary of the method: as §2
Pyruvate kinase PKM [9] = molecular target: T1, Pyruvate kinase PKM; assay: Activation of PKM2 in human Huh7 cells assessed as formation of enzyme tetramers; type: cell-based; conditions: Huh-7
Target sequence in this assay (P14618 2-531 limits assumed): as above

SNU-182 = assay: Antiproliferative activity against human SNU182 cells at 10 uM after 5 days; type: functional, cell-based; summary of the method: as §2
Pyruvate kinase PKM [10] = molecular target: T1, Pyruvate kinase PKM; assay: Activation of human PKM2 assessed as production of ATP at 10 uM after 10 mins by high-throughput screening assay relative to control
Summary of the method: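 High-throughput screen in which PKM2 activity was read as ATP production by luminescence, reported as % activation at 10 µM.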
Target sequence in this assay (P14618 2-531 limits assumed): as above

Structure (SMILES)	Papp A→B [1] [×10⁻⁶ cm/s]	max activation (Pyruvate kinase PKM [2]) [%]	microsomal CLint [3] [µL/min/mg]	solubility kinetic [4] [µM]	other results
Cc1cn2c(=O)cc(Cn3cnc4ccccc43)nc2s1	14.3	189	8		
Cc1csc2nc(Cn3cnc4ccccc43)cc(=O)n12	23.4	136	8	117 (≈ 34.7 µg/mL)	
Cc1ccc2nc(Cn3c(C)nc4ccccc43)cc(=O)n2c1					max activation (Pyruvate kinase PKM [5]): 73%
CCc1ccc(C)n2c(=O)cc(Cn3cnc4ccccc43)nc12	16.2	135	184		
O=c1cc(Cn2cnc3ccccc32)nc2sccn12	17.3	162	8	569 (≈ 161 µg/mL)	
Cc1cccn2c(=O)cc(Cn3cnc4ccccc43)nc12	24.2	172	17.8	529 (≈ 154 µg/mL)	
COc1cccc(NS(=O)(=O)c2cc3c(cc2Cl)NC(=O)CO3)c1	8.8	108	22.4	8.6 (≈ 3.17 µg/mL)	EC50 (Pyruvate kinase PKM [6]): 22 nM; inhibition at 10 µM (HT-29): 26.8%; Activity (HuH-1 (human)): inactive; Activity (Pyruvate kinase PKM [7]): 85.7%; Activity (Pyruvate kinase PKM [8]): 91.4%; Activity (JHH2): inactive; Activity (SNU-449): inactive; Activity (Pyruvate kinase PKM [9]): Active; Activity (SNU-182): inactive
Cc1sc2nc(Cn3cnc4ccccc43)cc(=O)n2c1C	22.9	160	12.5	141 (≈ 43.8 µg/mL)	
CCc1nn2c(=O)cc(Cn3cnc4ccccc43)nc2s1	17.6	140	8		

Further lines, with some results ahead:

Papp A→B [1] [×10⁻⁶ cm/s]	max activation (Pyruvate kinase PKM [2]) [%]	microsomal CLint [3] [µL/min/mg]	solubility kinetic [4] [µM]	Structure (SMILES)	other results
21.3	161	13.3	586 (≈ 170 µg/mL)	Cc1ccn2c(=O)cc(Cn3cnc4ccccc43)nc2c1	
11.5	167	8		O=c1cc(Cn2cnc3ccccc32)nc2scc(-c3ccccc3)n12	
	161			O=c1cc(Cn2cnc3ccccc32)nc2ccccn12	
25.8	123	< 8	580 (≈ 178 µg/mL)	COc1ccc2nc(Cn3cnc4ccccc43)cc(=O)n2c1	
22.2	156	< 8	558 (≈ 173 µg/mL)	O=c1cc(Cn2cnc3ccccc32)nc2ccc(Cl)cn12	
	148			Cc1ccc2nc(Cn3c(Cc4ccccc4)nc4ccccc43)cc(=O)n2c1	Activity (Pyruvate kinase PKM [10]): 155%
	149			Cc1ccc2nc(Cn3cnc4ccccc43)cc(=O)n2c1	
